Consider 11 compounds from ChEMBL document CHEMBL1153817, “New resorcinol-anandamide "hybrids" as potent cannabinoid receptor ligands endowed with antinociceptive activity in vivo” (J Med Chem, 2009).

Calls of active or inactive are those of the source. No cut-off for these calls is given here.

T1 sequence (P34972 whole entry): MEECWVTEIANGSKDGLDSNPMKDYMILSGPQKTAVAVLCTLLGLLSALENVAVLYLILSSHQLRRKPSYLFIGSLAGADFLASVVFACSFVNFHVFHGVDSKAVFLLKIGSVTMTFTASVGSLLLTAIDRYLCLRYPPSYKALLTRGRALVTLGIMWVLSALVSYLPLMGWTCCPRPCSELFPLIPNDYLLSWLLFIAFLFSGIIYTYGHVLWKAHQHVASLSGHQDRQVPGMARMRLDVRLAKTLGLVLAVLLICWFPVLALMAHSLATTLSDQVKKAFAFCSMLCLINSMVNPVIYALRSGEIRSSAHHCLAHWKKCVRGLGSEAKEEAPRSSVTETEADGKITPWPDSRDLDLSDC

One test addresses T1, Cannabinoid receptor 2 (Homo sapiens, UniProt P34972). Kind of test: Binding affinity to human recombinant CB2 receptor expressed in african green monkey COS cells by radioligand binding assay. The class given is cell-based. As to conditions: read-out: Ki.
For orientation: Ki means the equilibrium dissociation constant of an inhibitor or competing ligand from its target. Regarding `CCCCCCC(C)(C)c1cc(O)cc(OCCCCCCCCCCC(=O)NCCO)c1`, the Ki was 30 nM.

Consider `CCCCOc1cc(O)cc(OCCCCCCCCCCC(=O)NC2CC2)c1`, for which the Ki turned out to be 120 nM.

Regarding `CCCCCCC(C)(C)c1cc(O)cc(OCCCCCCCC(=O)NCC2CC2)c1`, the Ki worked out at 34 nM.

In the case of `CCCCCCCOc1cc(O)cc(OCCCCCCCCCCC(=O)NC2CC2)c1`, the Ki turned out to be 210 nM.

As to `CCCCCCC(C)(C)c1cc(O)cc(OCCCCCCCC(=O)NC2CC2)c1`, the Ki amounted to 7.9 nM.

Turning to `CC(C)CCOc1cc(O)cc(OCCCCCCCCCCC(=O)NC2CC2)c1`, the Ki was 130 nM.

In the case of `CCCCOc1cc(O)cc(OCCCCCCCCCCC(=O)NCCO)c1`, the Ki worked out at 1620 nM.

With `CCCCCCC(C)(C)c1cc(O)cc(OCCCCCCCCCCCC(=O)NCC2CC2)c1`, the Ki was 600 nM.

Consider `CCCCCCC(C)(C)c1cc(O)cc(OCCCCCCCCCCC(=O)NCc2ccc(O)c(OC)c2)c1`, for which the Ki came out at 510 nM.

For the compound `CC(C)CCOc1cc(O)cc(OCCCCCCCCCCC(=O)NCCO)c1`, the Ki is 570 nM.

For a further test, the target named is T1, Cannabinoid receptor 2. Kind of test: Displacement of [3H]CP-55940 form human CB2 receptor expressed in HEK cells at 10 uM. The class given is cell-based. As to conditions: HEK293. A general note: In a radioligand displacement assay an active substance lowers the binding of a labelled ligand.
As for `CCCCCCC(C)(C)c1cc(O)cc(OCCCCCCCCCCC(=O)NCCO)c1`, the Activity is greater than 50%.

Compound `CCCCOc1cc(O)cc(OCCCCCCCCCCC(=O)NC2CC2)c1` displayed an Activity greater than 50%.

Take `CCCCCCC(C)(C)c1cc(O)cc(OCCCCCCCC(=O)NCC2CC2)c1`: the Activity was greater than 50%.

Take `CCCCCCCOc1cc(O)cc(OCCCCCCCCCCC(=O)NC2CC2)c1`: the Activity was greater than 50%.

Consider `CCCCCCC(C)(C)c1cc(O)cc(OCCCCCCCC(=O)NC2CC2)c1`, for which the Activity was greater than 50%.

Regarding `CC(C)CCOc1cc(O)cc(OCCCCCCCCCCC(=O)NC2CC2)c1`, the Activity was greater than 50%.

`CCCCOc1cc(O)cc(OCCCCCCCCCCC(=O)NCCO)c1` came in with an Activity greater than 50%.

Compound `CCCCCCC(C)(C)c1cc(O)cc(OCCCCCCCCCCCC(=O)NCC2CC2)c1` yielded an Activity greater than 50%.

`CCCCCCC(C)(C)c1cc(O)cc(OCCCCCCCCCCC(=O)NCc2ccc(O)c(OC)c2)c1` displayed an Activity greater than 50%.

The compound `CC(C)CCOc1cc(O)cc(OCCCCCCCCCCC(=O)NCCO)c1` came in with an Activity greater than 50%.

The next test has as its system Mus musculus. Kind of test: Antinociceptive activity against formalin-induced paw pain in mouse at 1 mg/kg, ip pretreated 15 mins before formalin challenge assessed after 30 to 45 mins in presence of CB2 receptor-antagonist AM630. Type of test: functional, organism-based. On the set-up: dose 1 mg/kg.
Settings: not given
The gist of the method: (§1)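 Formalin (1.25% in saline, 30 µL) injected into dorsal hind paw; mice randomised, n = 8-10 per group, one treatment each. Test drug given ip in 10% DMSO/saline 15 min pre-formalin; rimonabant or AM630 (1 mg/kg ip) given 5 min before test drug. Lifting, licking, shaking, flinching timed per 5 min over 60 min; one-way ANOVA with Bonferroni.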
On to `CCCCCCC(C)(C)c1cc(O)cc(OCCCCCCCC(=O)NC2CC2)c1`, for which the result was inactive.

A further test deals with Mus musculus. The test is described as follows: Antinociceptive activity against formalin-induced paw pain in mouse at 1 mg/kg, ip pretreated 15 mins before formalin challenge assessed after 30 to 45 mins. The class given is functional, organism-based. On the set-up: dose 1 mg/kg.
Settings: not given
A digest of the protocol: as §1
Consider `CCCCCCC(C)(C)c1cc(O)cc(OCCCCCCCC(=O)NC2CC2)c1`, for which the outcome was Active.

A further test deals with Mus musculus. Kind of test: Antinociceptive activity against formalin-induced paw pain in mouse at 1 mg/kg, ip pretreated 15 mins before formalin challenge assessed after 30 to 45 mins in presence of CB1 receptor-antagonist rimonabant. Type of test: functional, organism-based. On the set-up: dose 1 mg/kg.
Settings: not given
A digest of the protocol: as §1
On to `CCCCCCC(C)(C)c1cc(O)cc(OCCCCCCCC(=O)NC2CC2)c1`, for which the outcome was inactive.

A further test deals with COS. The test is described as follows: Selectivity index, ratio of Ki for human CB2 receptor to Ki for human CB1 receptor expressed in african green monkey COS cells. Type of test: cell-based.
Settings: not given
A digest of the protocol: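 Ki at COS-expressed human CB1 and CB2 each from [3H]CP-55,940 displacement (0.14 nM for CB1), IC50 converted via Cheng-Prusoff, mean of 3 experiments; index taken as ratio of the two Ki values.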
Turning to `CCCCCc1cc(O)cc(OCCCCCCCCCCC(=O)NC2CC2)c1`, the Ratio Ki worked out at 400 nM.

Turning to `CCCCCCC(C)(C)c1cc(O)cc(OCCCCCCCCCCC(=O)NCCO)c1`, the Ratio Ki worked out at 10300 nM.

For the compound `CCCCOc1cc(O)cc(OCCCCCCCCCCC(=O)NC2CC2)c1`, the Ratio Ki was 2300 nM.

On to `CCCCCCC(C)(C)c1cc(O)cc(OCCCCCCCC(=O)NCC2CC2)c1`, for which the Ratio Ki is 2900 nM.

For the compound `CCCCCCCOc1cc(O)cc(OCCCCCCCCCCC(=O)NC2CC2)c1`, the Ratio Ki stood at 10600 nM.

In the case of `CCCCCCC(C)(C)c1cc(O)cc(OCCCCCCCC(=O)NC2CC2)c1`, the Ratio Ki turned out to be 700 nM.

Regarding `CC(C)CCOc1cc(O)cc(OCCCCCCCCCCC(=O)NC2CC2)c1`, the Ratio Ki was determined as 1700 nM.

As for `CCCCOc1cc(O)cc(OCCCCCCCCCCC(=O)NCCO)c1`, the Ratio Ki was determined as 1500 nM.

For `CCCCCCC(C)(C)c1cc(O)cc(OCCCCCCCCCCCC(=O)NCC2CC2)c1`, the Ratio Ki turned out to be 9000 nM.

In the case of `CCCCCCC(C)(C)c1cc(O)cc(OCCCCCCCCCCC(=O)NCc2ccc(O)c(OC)c2)c1`, the Ratio Ki was 5500 nM.

Consider `CC(C)CCOc1cc(O)cc(OCCCCCCCCCCC(=O)NCCO)c1`, for which the Ratio Ki worked out at 5100 nM.

For a further test, the target named is T2, Cannabinoid receptor 1 (Homo sapiens, UniProt P21554). Kind of test: Displacement of [3H]CP-55940 form human CB1 receptor expressed in HEK cells at 10 uM. Type of test: cell-based. The following applies: HEK293.
T2 sequence (P21554 whole entry): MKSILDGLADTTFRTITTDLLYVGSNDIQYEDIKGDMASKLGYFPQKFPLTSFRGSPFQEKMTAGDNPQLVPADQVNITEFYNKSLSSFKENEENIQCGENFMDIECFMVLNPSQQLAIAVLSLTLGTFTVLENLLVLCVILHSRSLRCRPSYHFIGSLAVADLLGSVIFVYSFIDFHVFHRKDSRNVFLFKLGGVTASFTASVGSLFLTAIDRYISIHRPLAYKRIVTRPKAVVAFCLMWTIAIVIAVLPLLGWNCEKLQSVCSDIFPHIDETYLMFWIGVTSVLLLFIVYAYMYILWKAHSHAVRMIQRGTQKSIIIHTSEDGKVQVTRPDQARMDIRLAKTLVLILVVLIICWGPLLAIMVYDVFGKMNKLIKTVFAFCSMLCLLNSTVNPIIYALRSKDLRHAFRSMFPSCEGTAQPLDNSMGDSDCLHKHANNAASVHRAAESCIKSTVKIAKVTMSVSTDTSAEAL
`CCCCCCC(C)(C)c1cc(O)cc(OCCCCCCCCCCC(=O)NCCO)c1` yielded an Activity greater than 50%.

Turning to `CCCCOc1cc(O)cc(OCCCCCCCCCCC(=O)NC2CC2)c1`, the Activity is greater than 50%.

As for `CCCCCCC(C)(C)c1cc(O)cc(OCCCCCCCC(=O)NCC2CC2)c1`, the Activity was greater than 50%.

In the case of `CCCCCCCOc1cc(O)cc(OCCCCCCCCCCC(=O)NC2CC2)c1`, the Activity was greater than 50%.

In turn, `CCCCCCC(C)(C)c1cc(O)cc(OCCCCCCCC(=O)NC2CC2)c1` displayed an Activity greater than 50%.

For the compound `CC(C)CCOc1cc(O)cc(OCCCCCCCCCCC(=O)NC2CC2)c1`, the Activity is greater than 50%.

In the case of `CCCCOc1cc(O)cc(OCCCCCCCCCCC(=O)NCCO)c1`, the Activity was greater than 50%.

In turn, `CCCCCCC(C)(C)c1cc(O)cc(OCCCCCCCCCCCC(=O)NCC2CC2)c1` showed an Activity greater than 50%.

The compound `CCCCCCC(C)(C)c1cc(O)cc(OCCCCCCCCCCC(=O)NCc2ccc(O)c(OC)c2)c1` registered an Activity greater than 50%.

Take `CC(C)CCOc1cc(O)cc(OCCCCCCCCCCC(=O)NCCO)c1`: the Activity is greater than 50%.

Another test has as its target T2, Cannabinoid receptor 1. Kind of test: Binding affinity to human recombinant CB1 receptor expressed in african green monkey COS cells by radioligand binding assay. Type of test: cell-based. As to conditions: read-out: Ki.
As for `CCCCCCC(C)(C)c1cc(O)cc(OCCCCCCCCCCC(=O)NCCO)c1`, the Ki turned out to be 310 nM.

As to `CCCCOc1cc(O)cc(OCCCCCCCCCCC(=O)NC2CC2)c1`, the Ki came out at 280 nM.

For the compound `CCCCCCC(C)(C)c1cc(O)cc(OCCCCCCCC(=O)NCC2CC2)c1`, the Ki was found to be 100 nM.

In the case of `CCCCCCCOc1cc(O)cc(OCCCCCCCCCCC(=O)NC2CC2)c1`, the Ki was found to be 2220 nM.

With `CCCCCCC(C)(C)c1cc(O)cc(OCCCCCCCC(=O)NC2CC2)c1`, the Ki came out at 5.6 nM.

With `CC(C)CCOc1cc(O)cc(OCCCCCCCCCCC(=O)NC2CC2)c1`, the Ki turned out to be 220 nM.

Consider `CCCCOc1cc(O)cc(OCCCCCCCCCCC(=O)NCCO)c1`, for which the Ki worked out at 2410 nM.

As to `CCCCCCC(C)(C)c1cc(O)cc(OCCCCCCCCCCCC(=O)NCC2CC2)c1`, the Ki was 5400 nM.

With `CCCCCCC(C)(C)c1cc(O)cc(OCCCCCCCCCCC(=O)NCc2ccc(O)c(OC)c2)c1`, the inhibitory constant (Ki) turned out to be 2820 nM.

On to `CC(C)CCOc1cc(O)cc(OCCCCCCCCCCC(=O)NCCO)c1`, for which the Ki amounted to 2880 nM.
